Here are results for 23 compounds from ChEMBL document CHEMBL1140369, “Synthesis and SAR of 2-carboxylic acid indoles as inhibitors of plasminogen activator inhibitor-1” (Bioorg Med Chem Lett, 2005).

Molecules are shown by their SMILES.

Broadly, the Inhibition is the change of the read-out against control, counted positive when it falls. High values mean strong suppression, low ones little suppression. By IC50 is commonly meant the concentration needed to halve the response being measured.

For experiment [1], the target named is T1, Plasminogen activator inhibitor 1 (Homo sapiens, UniProt P05121). Put plainly: Percentage inhibitory activity against Plasminogen activator inhibitor-1 at 25 uM. In a few lines:
(§1)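 Recombinant human PAI-1 with compound, then tPA added; restored tPA cleavage of a chromogenic substrate read spectrophotometrically and reported as % inhibition at single concentration. Buffer pH 6.6: Na2HPO4 50 mM, NaCl 200 mM, EDTA 1 mM, no serum protein.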

For experiment [2], the target named is T1, Plasminogen activator inhibitor 1. Put plainly: Percentage inhibitory activity against Plasminogen activator inhibitor-1 at 10 uM. The essentials:
as §1

Experiment [3] shares this target. Put plainly: Percentage inhibitory activity against Plasminogen activator inhibitor-1 at 100 uM. In a few lines: as §1
The target is the same in experiment [4]. In words: Inhibitory concentration against Plasminogen activator inhibitor-1 by antibody assay.

T1 sequence (P05121 whole entry): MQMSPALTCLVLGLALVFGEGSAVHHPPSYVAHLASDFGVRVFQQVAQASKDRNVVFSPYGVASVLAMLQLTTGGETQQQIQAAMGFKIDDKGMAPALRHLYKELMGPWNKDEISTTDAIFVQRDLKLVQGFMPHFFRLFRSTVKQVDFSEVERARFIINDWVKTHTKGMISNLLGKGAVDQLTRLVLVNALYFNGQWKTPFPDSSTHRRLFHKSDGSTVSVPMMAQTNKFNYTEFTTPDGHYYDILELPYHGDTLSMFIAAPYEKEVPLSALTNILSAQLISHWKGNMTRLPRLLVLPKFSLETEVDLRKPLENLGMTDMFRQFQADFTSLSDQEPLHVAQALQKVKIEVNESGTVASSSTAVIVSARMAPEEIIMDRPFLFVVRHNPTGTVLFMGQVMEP

As for `Cn1c(C(=O)O)c(-c2ccccc2)c2cc(NS(=O)(=O)c3ccc(C(C)(C)C)cc3)ccc21`, the Inhibition in experiment [1] worked out at 46%; in experiment [2], 5%.
The matching figures for `O=C(Nc1ccc2c(c1)c(-c1ccccc1)c(C(=O)O)n2Cc1ccccc1)c1ccc(F)cc1F`: 43% and 24%.
The like results for `O=C(O)c1c(-c2ccccc2)c2cc(NS(=O)(=O)c3cccc4cccnc34)ccc2n1Cc1ccccc1` were, in that order, 43% and 8%.
Turning to `O=C(Nc1ccc(Cl)c(Cl)c1)c1ccc(CNc2cc([N+](=O)[O-])ccc2C(=O)O)cc1`, the Inhibition came to 74% in experiment [3], 51% in experiment [1] and 3% in experiment [2]. The same compound yielded an IC50 in experiment [4] of 17.8 µM.
`CCCCS(=O)(=O)Nc1ccc2c(c1)cc(C(=O)O)n2Cc1ccccc1` yielded an Inhibition in experiment [3] of 14%.
As for `CC(C)(C)c1ccc(Nc2ccc3c(c2)c(-c2ccccc2)c(C(=O)O)n3Cc2ccccc2)cc1`, the Inhibition in experiment [1] amounted to 73%; in experiment [2], 45%.
For the compound `O=C(Nc1ccc2c(c1)c(-c1ccccc1)c(C(=O)O)n2Cc1ccccc1)Nc1ccc(F)cc1F`, the results for the Inhibition in experiment [1] and in experiment [2] were 61% and 27%, respectively.
The matching figures for `O=C(O)c1c(-c2ccccc2)c2cc(NS(=O)(=O)c3ccc(-c4ccccc4)cc3)ccc2n1Cc1ccccc1`: 61% and 44%.
The like results for `CC(C)(C)c1ccc(S(=O)(=O)Nc2ccc3c(c2)c(-c2ccccc2)c(C(=O)O)n3Cc2ccccc2)cc1` were, in that order, 82% and 41%.
Regarding `O=C(O)c1c(-c2ccccc2)c2cc(NS(=O)(=O)c3ccccc3)ccc2n1Cc1ccc(-c2ccccc2)cc1`, the results for the Inhibition in experiment [1] and in experiment [2] were 87% and 79%, respectively.
The like results for `Cn1c(C(=O)O)c(-c2ccccc2)c2cc(NS(=O)(=O)c3ccc(-c4ccccc4)cc3)ccc21` were, in that order, 68% and 11%.
The like results for `Cn1c(C(=O)O)c(-c2ccccc2)c2cc(NS(=O)(=O)c3cccc4cccnc34)ccc21` were, in that order, 1% and 0%.
Consider `O=C(O)c1cc2cc(NS(=O)(=O)c3ccc(Cl)c(Cl)c3)ccc2n1Cc1ccccc1`, for which the Inhibition in experiment [3] is 62%.
Turning to `CC(C)(C)c1ccc(Nc2ccc3c(c2)c(-c2ccccc2)c(C(=O)O)n3Cc2ccc(-c3ccccc3)cc2)cc1`, the figures for the Inhibition in experiment [1] and in experiment [2] were 80% and 52%, respectively.
The like results for `Cc1cccc(Nc2ccc3c(c2)c(-c2ccccc2)c(C(=O)O)n3Cc2ccccc2)c1` were, in that order, 69% and 24%.
The matching figures for `O=C(O)c1c(-c2ccccc2)c2cc(-n3cccc3)ccc2n1Cc1ccccc1`: 69% and 12%.
The matching figures for `Cn1c(C(=O)O)c(-c2ccccc2)c2cc(NS(=O)(=O)c3ccc(OC(F)(F)F)cc3)ccc21`: 19% and 0%.
Regarding `O=C(O)c1c(-c2ccccc2)c2cc(NS(=O)(=O)c3ccc(OC(F)(F)F)cc3)ccc2n1Cc1ccccc1`, the Inhibition in experiment [1] is 81%; in experiment [2] it was 33%.
For `Cc1ccc(C)n1-c1ccc2c(c1)c(-c1ccccc1)c(C(=O)O)n2Cc1ccccc1`, the Inhibition in experiment [1] is 83%; in experiment [2] it was 23%.
In experiment [3], `O=C(O)c1cc2cc(NS(=O)(=O)c3ccccc3)ccc2n1Cc1ccccc1` registered an Inhibition of 32%.
Take `O=C(O)c1cc2cc(NS(=O)(=O)c3ccc(-c4ccccc4)cc3)ccc2n1Cc1ccccc1`: the Inhibition came out at 64% in experiment [3] and 49% in experiment [1]. For the same compound, in experiment [4], half-maximal inhibition (IC50) required 63.1 µM.
Consider `O=C(O)c1c(-c2ccccc2)c2cc(Nc3ccc(-c4ccccc4)cc3)ccc2n1Cc1ccccc1`, for which the Inhibition in experiment [1] came to 71%; in experiment [2], 36%.
With `O=C(O)C(=O)c1cn(Cc2ccccc2)c2ccc(-c3ccc(OC(F)(F)F)cc3)cc12`, the values for the Inhibition in experiment [3], in experiment [1] and in experiment [2] were 83%, 47% and 0%, respectively.
